{"source": "paper PMC4425738", "about": "(Journal of controlled release : official journal of the …, 2014)", "tested_on": "Human adult epidermal keratinocytes", "assay": "Cell internalization in vitro", "assay_type": "cell-based", "in_short": "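FITC-labelled peptide carrier (1, 4, 7 or 10 mg/mL in medium; 30 or 120 min) on keratinocytes seeded on poly-D-lysine glass dishes, grown 24 h in supplemented EpiLife at 37 °C, 5% CO2. Free-carrier arm: 0.1 mg/mL labelled peptide, 15 min, ± 10 mg/mL unlabelled carrier. Medium-only control. Hoechst 33342 nuclear stain, Trolox-HBSS washes, ethidium bromide to exclude dead cells, then confocal imaging. Mean ± SD.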", "data": [{"substance": "FITC-AC-TGSTQHQ-CG, Disulfide Bridge 2–10 (disulfide) [FITC-SPACE peptide]", "values": [{"measurement": "increase of uptake by addition of free SPACE peptide", "setting": "15 min, 0.1 mg/mL FITC-SPACE peptide with vs without 10 mg/mL unlabeled SPACE peptide, mean ± SD n=3", "result": "3.9±1.5", "unit": "fold"}, {"measurement": "intracellular localization", "setting": "15 min, 0.1 mg/mL, absence of excess free SPACE peptide", "result": "localized primarily in punctate spots"}, {"measurement": "intracellular localization", "setting": "15 min, 0.1 mg/mL, with 10 mg/mL free SPACE peptide", "result": "cytoplasmic localization"}, {"measurement": "intracellular localization", "setting": "120 min, concentrations of 1–4 mg/mL", "result": "punctate fluorescent spots"}, {"measurement": "intracellular localization", "setting": "120 min, higher concentrations (7, 10 mg/mL)", "result": "diffused throughout the cytoplasm"}]}]}
